Where a SMILES comes first, the peptide text is derived from it. [ ]: non-standard residue; d: D form.

For series [1], the target named is T1, Solute carrier organic anion transporter family member 1B1 (Homo sapiens, UniProt Q9Y6L6).
T1 sequence (Q9Y6L6 whole entry): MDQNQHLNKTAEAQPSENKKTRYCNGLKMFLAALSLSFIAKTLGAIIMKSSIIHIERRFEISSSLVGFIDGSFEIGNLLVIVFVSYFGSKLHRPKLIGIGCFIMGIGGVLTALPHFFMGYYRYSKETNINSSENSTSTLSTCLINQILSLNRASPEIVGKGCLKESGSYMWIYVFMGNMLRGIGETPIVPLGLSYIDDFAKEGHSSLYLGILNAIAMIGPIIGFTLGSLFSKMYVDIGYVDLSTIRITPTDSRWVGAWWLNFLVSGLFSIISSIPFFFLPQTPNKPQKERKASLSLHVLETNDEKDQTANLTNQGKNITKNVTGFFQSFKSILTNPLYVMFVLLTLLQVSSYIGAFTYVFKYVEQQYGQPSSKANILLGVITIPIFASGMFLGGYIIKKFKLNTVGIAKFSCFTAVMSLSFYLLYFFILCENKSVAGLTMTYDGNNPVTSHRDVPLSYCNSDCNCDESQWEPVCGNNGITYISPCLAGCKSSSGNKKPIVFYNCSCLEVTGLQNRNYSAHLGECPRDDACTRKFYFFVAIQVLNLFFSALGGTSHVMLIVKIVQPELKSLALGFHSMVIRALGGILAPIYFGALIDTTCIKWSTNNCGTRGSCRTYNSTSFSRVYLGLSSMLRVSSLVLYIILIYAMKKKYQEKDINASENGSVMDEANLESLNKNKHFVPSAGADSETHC
Briefly: TP_TRANSPORTER: inhibition of E1S uptake (E1S: 0.004 uM, Ala4: 5000 uM) in Xenopus laevis oocytes. Conditions: oocyte. It counts as functional, cell-based. In outline:
(§1)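 Oocytes injected with OATP-C cRNA (25 ng), cultured 3 days in modified Barth's solution, then incubated 30 min at 25 °C in medium 1 (pH 7.4) with [3H]estrone-3-sulfate (4 nM) plus or minus inhibitor. OATP-C-specific uptake = total minus water-injected oocyte uptake, expressed as percent of control; mean ± s.e.m., n = 5–10.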

The target of series [2] is T1, Solute carrier organic anion transporter family member 1B1. Briefly: TP_TRANSPORTER: inhibition of E1S uptake (E1S: 0.004 uM, Gly4: 5000 uM) in Xenopus laevis oocytes. Conditions: oocyte. It counts as functional, cell-based. In outline:
as §1

Series [3] shares this target. Briefly: TP_TRANSPORTER: inhibition of E1S uptake (E1S: 0.004 uM, YdAG: 1000 uM) in Xenopus laevis oocytes. It counts as functional, cell-based. The note with it: oocyte. In outline:
as §1

For series [4], the target named is T2, Solute carrier organic anion transporter family member 1B1 (OATP1B1) (Homo sapiens, UniProt Q9Y6L6).
T2 sequence (Q9Y6L6 whole entry): T1 sequence (Q9Y6L6 whole entry)
Briefly: TP_TRANSPORTER: inhibition of E1S uptake (E1S: 0.004 uM, des-tyrosine DADLE: 1000 uM) in Xenopus laevis oocytes. Type of series: functional, cell-based, Oocyte. Also on record: scale not given: the % may be the effect or the level left. The note with it: probe E1S (0.004 uM), read-out: Activity. The essentials:
as §1

In series [5] the target is T2, Solute carrier organic anion transporter family member 1B1 (OATP1B1). As to the kind of experiment: TP_TRANSPORTER: inhibition of E1S uptake (E1S: 0.004 uM, YGG: 1000 uM) in Xenopus laevis oocytes. Type of series: functional, cell-based, Oocyte. Also on record: scale not given: the % may be the effect or the level left. Conditions: probe E1S (0.004 uM), read-out: Activity. The essentials: as §1

For series [6] the target is unchanged. Briefly: TP_TRANSPORTER: inhibition of DPDPE uptake (DPDPE: 0.02 uM) in Xenopus laevis oocytes. The note with it: probe DPDPE (0.02 uM). Type of series: functional, cell-based, Oocyte. On the set-up: scale not given: the % may be the effect or the level left.
Series [7] has the same target. As to the kind of experiment: TP_TRANSPORTER: inhibition of E1S uptake (E1S: 0.004 uM, Ala5: 5000 uM) in Xenopus laevis oocytes. It counts as functional, cell-based, Oocyte. On the set-up: scale not given: the % may be the effect or the level left. The note with it: probe E1S (0.004 uM), read-out: Activity. The essentials: as §1
For series [8] the target is unchanged. Briefly: TP_TRANSPORTER: inhibition of E1S uptake (E1S: 0.004 uM, DADLE: 1000 uM) in Xenopus laevis oocytes. The note with it: probe E1S (0.004 uM), read-out: Activity. Also on record: scale not given: the % may be the effect or the level left. It counts as functional, cell-based, Oocyte. The essentials:
as §1

Series [9] deals with T1, Solute carrier organic anion transporter family member 1B1. As to the kind of experiment: TP_TRANSPORTER: uptake of [D-Pen2,D-Pen5]-enkephalin at a concentration of 0.02 u M in Xenopus laevis oocytes. It counts as functional, cell-based. The note with it: oocyte, 0.02 µM. In outline:
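OATP-C cRNA- or water-injected oocytes incubated 60 min at 25 °C in medium 1 (pH 7.4) with [3H]DPDPE (20 nM). Washed with ice-cold buffer, solubilized in 5% SDS, radioactivity counted. Uptake given as cell-to-medium ratio (uptake amount divided by medium concentration); mean ± s.e.m., n = 5–10.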

Series [10] has as its target T2, Solute carrier organic anion transporter family member 1B1 (OATP1B1). Briefly: in vitro. The note with it: xenopus laevis, Xenopus laevis oocytes, probe E1S (0.004 uM).
The target of series [11] is T1, Solute carrier organic anion transporter family member 1B1. Briefly: TP_TRANSPORTER: inhibition of E1S uptake (E1S: 0.004 uM, PAH: 500 uM) in Xenopus laevis oocytes. The note with it: oocyte. Type of series: functional, cell-based. In outline: as §1
Series [12] shares this target. Briefly: TP_TRANSPORTER: inhibition of E1S uptake (E1S: 0.004 uM, Carnitine: 50 uM) in Xenopus laevis oocytes. It counts as functional, cell-based. Conditions: oocyte. In outline:
as §1

For series [13], the target named is T2, Solute carrier organic anion transporter family member 1B1 (OATP1B1). As to the kind of experiment: TP_TRANSPORTER: inhibition of E1S uptake (E1S: 0.004 uM, BSP: 50 uM) in Xenopus laevis oocytes. Type of series: functional, cell-based, Oocyte. Also on record: scale not given: the % may be the effect or the level left. Conditions: probe E1S (0.004 uM), read-out: Activity. The essentials: as §1

The target is the same in series [14]. As to the kind of experiment: TP_TRANSPORTER: inhibition of E1S uptake (E1S: 0.004 uM, Quinidine: 500 uM) in Xenopus laevis oocytes. Type of series: functional, cell-based, Oocyte. On the set-up: scale not given: the % may be the effect or the level left. Conditions: probe E1S (0.004 uM), read-out: Activity. In outline: as §1
Series [15] addresses T1, Solute carrier organic anion transporter family member 1B1. As to the kind of experiment: TP_TRANSPORTER: inhibition of E1S uptake (E1S: 0.004 uM, CCK-8: 100 uM) in Xenopus laevis oocytes. Type of series: functional, cell-based. On the set-up: scale not given: the % may be the effect or the level left. Conditions: oocyte. The essentials: as §1

Regarding `C[C@H](N)C(=O)N[C@@H](C)C(=O)N[C@@H](C)C(=O)N[C@@H](C)C(=O)O` (H-AAAA-OH), the Activity entry in series [1] was “is not an inhibitor [-]”.

On to `NCC(=O)NCC(=O)NCC(=O)NCC(=O)O` (H-GGGG-OH), for which the Activity entry in series [2] was “is not an inhibitor [-]”.

For the molecule `C[C@@H](NC(=O)[C@@H](N)Cc1ccc(O)cc1)C(=O)NCC(=O)O` (H-Tyr-[dA]-Gly-OH), the Activity result in [3] was “is not an inhibitor [-]”.

For `CC(C)C[C@@H](NC(=O)[C@H](Cc1ccccc1)NC(=O)CNC(=O)[C@@H](C)N)C(=O)O`, the activity at 1000 µM in series [4] was 62.5%. With `N[C@@H](Cc1ccc(O)cc1)C(=O)NCC(=O)NCC(=O)O` (H-Tyr-Gly-Gly-OH), the activity at 1000 µM in series [5] worked out at 77.2%. The molecule `C[C@]12CC[C@@H]3c4ccc(OS(=O)(=O)O)cc4CC[C@H]3[C@@H]1CCC2=O` [ESTRONE SULFURIC ACID] had an Activity in series [6] of 50%. On to `C[C@H](N)C(=O)N[C@@H](C)C(=O)N[C@@H](C)C(=O)N[C@@H](C)C(=O)N[C@@H](C)C(=O)O`, for which the activity at 5000 µM in series [7] was found to be 86.3%. For `CC(C)C[C@@H](NC(=O)[C@H](Cc1ccccc1)NC(=O)CNC(=O)[C@@H](C)NC(=O)[C@@H](N)Cc1ccc(O)cc1)C(=O)O` [DADLE], the activity at 1000 µM in series [8] is 35.4%. Consider `CC1(C)SSC(C)(C)[C@@H](NC(=O)[C@@H](N)Cc2ccc(O)cc2)C(=O)NCC(=O)N[C@@H](Cc2ccccc2)C(=O)N[C@H]1C(=O)O`, for which the Activity result in series [9] is “substrate [+]”. For `CC(C)C[C@H](NC(=O)[C@H](Cc1ccccc1)NC(=O)CNC(=O)CNC(=O)[C@@H](N)Cc1ccc(O)cc1)C(=O)O` [ENKEPHALIN], the activity at 1000 µM in [10] is 26.8%. On to `Nc1ccc(C(=O)NCC(=O)O)cc1` [AMINOHIPPURIC ACID], for which, in series [11], the Activity entry was “is not an inhibitor [-]”. With `C[N+](C)(C)CC(O)CC(=O)[O-]` (stereo unspecified) [CARNITINE], the Activity entry in series [12] was “is not an inhibitor [-]”. In [6], `O=C1OC(c2ccc(O)c(S(=O)(=O)O)c2)(c2ccc(O)c(S(=O)(=O)O)c2)c2c(Br)c(Br)c(Br)c(Br)c21` [SULFOBROMOPHTHALEIN SODIUM] came in with an Activity of 25%. Besides, in [13], the activity at 50 µM worked out at 8%.

For the molecule `C=C[C@H]1C[N@@]2CC[C@H]1C[C@@H]2[C@@H](O)c1ccnc2ccc(OC)cc12` [QUINIDINE], the activity at 500 µM in series [14] worked out at 81%. In series [15], `CSCC[C@H](NC(=O)[C@H](Cc1ccc(OS(=O)(=O)O)cc1)NC(=O)[C@@H](N)CC(=O)O)C(=O)NCC(=O)N[C@@H](Cc1c[nH]c2ccccc12)C(=O)N[C@@H](CCSC)C(=O)N[C@@H](CC(=O)O)C(=O)N[C@@H](Cc1ccccc1)C(N)=O` [SINCALIDE] came in with an Activity of 9.1%.

These data come from ChEMBL document CHEMBL2074476, “Contribution of organic anion transporting polypeptide OATP-C to hepatic elimination of the opioid pentapeptide analogue [D-Ala2, D-Leu5]-enkephalin” (J Pharm Pharmacol, 2003).
